The results in this text go back to ChEMBL document CHEMBL1781932 (J Med Chem, 2011).

≈ marks a conversion by molar mass, not a printed value.

What all share (type): functional
Test [1] relates to Pseudomonas aeruginosa. Description: Antimicrobial activity against tetracycline-susceptible Pseudomonas aeruginosa isolate 111 by CLSI dilution method. Put shortly: (§1)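 Broth microdilution per CLSI in fresh cation-adjusted Mueller Hinton broth, kept at 4 °C before testing, with defibrinated horse blood added as appropriate. Strains were from ATCC. MIC in µg/mL. Runs were accepted when comparator antibiotics against ATCC quality-control strains fell within recommended ranges.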

Test [2] concerns Staphylococcus aureus. Description: Antimicrobial activity against tetracycline-resistant Staphylococcus aureus isolate 158 harboring tetK gene by CLSI dilution method.
For test [3], the system named is Staphylococcus aureus. The test is described as follows: Antimicrobial activity against tetracycline-susceptible Staphylococcus aureus isolate 101 by CLSI dilution method.
Test [4] deals with Streptococcus pneumoniae. Description: Antimicrobial activity against tetracycline-susceptible Streptococcus pneumoniae isolate 106 by CLSI dilution method. Put shortly: as §1
For test [5], the system named is Enterococcus faecalis. The test is described as follows: Antimicrobial activity against tetracycline-resistant Enterococcus faecalis isolate 159 harboring […] gene by CLSI dilution method.
The test system of test [6] is Staphylococcus aureus. The test is described as follows: Antimicrobial activity against methicillin-, tetracycline-resistant Staphylococcus aureus isolate 161 harboring tetM gene by CLSI dilution method.
For test [7], the system named is Acinetobacter baumannii. The test is described as follows: Antimicrobial activity against tetracycline-susceptible Acinetobacter baumannii isolate 110 by CLSI dilution method. Put shortly: as §1
Test [8] relates to Streptococcus pneumoniae. The test is described as follows: Antimicrobial activity against tetracycline-resistant Streptococcus pneumoniae isolate 160 harboring tetM gene by CLSI dilution method.
Test [9] relates to Klebsiella pneumoniae. The test is described as follows: Antimicrobial activity against tetracycline-susceptible Klebsiella pneumoniae isolate 109 by CLSI dilution method. An outline of the steps: as §1
The test system of test [10] is Klebsiella pneumoniae. Description: Antimicrobial activity against tetracycline-resistant Klebsiella pneumoniae isolate 153 harboring tetA gene by CLSI dilution method.
Test [11] has as its system Enterococcus faecalis. Description: Antimicrobial activity against tetracycline-susceptible Enterococcus faecalis isolate 103 by CLSI dilution method. Put shortly:
as §1

Test [12] has as its system Enterobacter cloacae. Description: Antimicrobial activity against tetracycline-susceptible Enterobacter cloacae isolate 108 by CLSI dilution method. Put shortly:
as §1

For test [13], the system named is Escherichia coli. Description: Antimicrobial activity against tetracycline-susceptible Escherichia coli isolate 107 by CLSI dilution method. An outline of the steps:
as §1

Test [14] relates to Escherichia coli. Description: Antimicrobial activity against tetracycline-resistant Escherichia coli isolate 155 harboring tetA gene by CLSI dilution method.

As for `CN(C)[C@@H]1C(O)=C(C(N)=O)C(=O)[C@@]2(O)C(O)=C3C(=O)c4c(c(F)c5ccc(CN6CCCC6)cc5c4O)C[C@H]3C[C@@H]12`, the minimal inhibitory concentration (MIC) (usually the lowest concentration that inhibits growth of the organism) in test [1] stood at 32 µg/mL (≈ 56.6 µM); in test [2] it was 0.125 µg/mL (≈ 0.221 µM); in test [3], 0.25 µg/mL (≈ 0.442 µM); in test [4], 0.0313 µg/mL (≈ 0.0553 µM); in test [5], 1 µg/mL (≈ 1.77 µM); in test [6], 1 µg/mL (≈ 1.77 µM). Besides, the MIC in [7] turned out to be 0.25 µg/mL (≈ 0.442 µM); in test [8], 0.0313 µg/mL (≈ 0.0553 µM); in test [9] it was 2 µg/mL (≈ 3.54 µM); in test [10], 4 µg/mL (≈ 7.07 µM); in test [11], 0.125 µg/mL (≈ 0.221 µM); in test [12], 4 µg/mL (≈ 7.07 µM). Besides, the minimal inhibitory concentration (MIC) in test [13] was 1 µg/mL (≈ 1.77 µM); in test [14], 4 µg/mL (≈ 7.07 µM).

Turning to `COc1c2c(c(O)c3cc(CN4CCCC4)ccc13)C(=O)C1=C(O)[C@]3(O)C(=O)C(C(N)=O)=C(O)[C@@H](N(C)C)[C@@H]3C[C@@H]1C2`, the MIC came to 16 µg/mL (≈ 27.7 µM) in test [1]; 0.125 µg/mL (≈ 0.216 µM) in [2]; 0.25 µg/mL (≈ 0.433 µM) in [3]; 0.0156 µg/mL (≈ 0.027 µM) in [4]; 4 µg/mL (≈ 6.92 µM) in test [5]; 2 µg/mL (≈ 3.46 µM) in test [6]. The MIC in [7] amounted to 1 µg/mL (≈ 1.73 µM); in test [8], 0.25 µg/mL (≈ 0.433 µM); in [9], 4 µg/mL (≈ 6.92 µM); in [10], 8 µg/mL (≈ 13.8 µM); in [11] it was 0.25 µg/mL (≈ 0.433 µM); in [12] it was 4 µg/mL (≈ 6.92 µM). Besides, the MIC is 1 µg/mL (≈ 1.73 µM) in test [13] and 8 µg/mL (≈ 13.8 µM) in test [14].

In the case of `CCCOc1c2c(c(O)c3cc(CN4CCC4)ccc13)C(=O)C1=C(O)[C@]3(O)C(=O)C(C(N)=O)=C(O)[C@@H](N(C)C)[C@@H]3C[C@@H]1C2`, the MIC in [1] was determined as 32 µg/mL (≈ 54.1 µM); in [2], 0.25 µg/mL (≈ 0.423 µM); in [3] it was 0.125 µg/mL (≈ 0.211 µM); in test [4], 0.0156 µg/mL (≈ 0.0264 µM); in test [5], 2 µg/mL (≈ 3.38 µM); in test [6], 2 µg/mL (≈ 3.38 µM). Further, the MIC in test [7] stood at 1 µg/mL (≈ 1.69 µM); in test [8], 0.0625 µg/mL (≈ 0.106 µM); in test [9], 8 µg/mL (≈ 13.5 µM); in [10], 32 µg/mL (≈ 54.1 µM); in [11], 0.25 µg/mL (≈ 0.423 µM); in [12] it was 16 µg/mL (≈ 27 µM). Besides, the MIC in test [13] was 2 µg/mL (≈ 3.38 µM); in test [14], 16 µg/mL (≈ 27 µM).

On to `CC(C)Oc1c2c(c(O)c3cc(CN4CCC4)ccc13)C(=O)C1=C(O)[C@]3(O)C(=O)C(C(N)=O)=C(O)[C@@H](N(C)C)[C@@H]3C[C@@H]1C2`, for which the MIC in test [1] was above 32 µg/mL; in test [2], 0.25 µg/mL (≈ 0.423 µM); in test [3] it was 0.125 µg/mL (≈ 0.211 µM); in test [4], 0.0313 µg/mL (≈ 0.0529 µM); in test [5], 4 µg/mL (≈ 6.76 µM); in [6], 4 µg/mL (≈ 6.76 µM). In addition, the MIC was found to be 2 µg/mL (≈ 3.38 µM) in test [7]; 0.0625 µg/mL (≈ 0.106 µM) in test [8]; 16 µg/mL (≈ 27 µM) in test [9]; 32 µg/mL (≈ 54.1 µM) in [10]; 0.5 µg/mL (≈ 0.845 µM) in test [11]; 16 µg/mL (≈ 27 µM) in [12]. Further, the MIC in test [13] was determined as 4 µg/mL (≈ 6.76 µM); in [14], 16 µg/mL (≈ 27 µM).

In the case of `CN(C)Cc1ccc2cc3c(c(O)c2c1)C(=O)C1=C(O)[C@]2(O)C(=O)C(C(N)=O)=C(O)[C@@H](N(C)C)[C@@H]2C[C@@H]1C3`, the MIC in test [1] is above 32 µg/mL; in [2] it was 0.25 µg/mL (≈ 0.479 µM); in test [3] it was 0.25 µg/mL (≈ 0.479 µM); in test [4], 0.0313 µg/mL (≈ 0.06 µM); in test [5], 1 µg/mL (≈ 1.92 µM); in test [6], 1 µg/mL (≈ 1.92 µM). Moreover, the MIC was 2 µg/mL (≈ 3.83 µM) in test [7]; 0.125 µg/mL (≈ 0.24 µM) in test [8]; 2 µg/mL (≈ 3.83 µM) in test [9]; 4 µg/mL (≈ 7.67 µM) in [10]; 0.25 µg/mL (≈ 0.479 µM) in test [11]; 2 µg/mL (≈ 3.83 µM) in test [12]. Further, the results for the MIC in test [13] and in [14] were 1 µg/mL (≈ 1.92 µM) and 4 µg/mL (≈ 7.67 µM), respectively.

Consider `CCN(C)Cc1ccc2cc3c(c(O)c2c1)C(=O)C1=C(O)[C@]2(O)C(=O)C(C(N)=O)=C(O)[C@@H](N(C)C)[C@@H]2C[C@@H]1C3`, for which the MIC in [1] was above 32 µg/mL; in [2] it was 0.5 µg/mL (≈ 0.934 µM); in test [3], 0.25 µg/mL (≈ 0.467 µM); in [4], 0.125 µg/mL (≈ 0.233 µM); in [5], 4 µg/mL (≈ 7.47 µM); in test [6], 2 µg/mL (≈ 3.73 µM). The MIC was found to be 2 µg/mL (≈ 3.73 µM) in test [7]; 0.25 µg/mL (≈ 0.467 µM) in [8]; 8 µg/mL (≈ 14.9 µM) in [9]; 32 µg/mL (≈ 59.7 µM) in test [10]; 0.5 µg/mL (≈ 0.934 µM) in test [11]; 4 µg/mL (≈ 7.47 µM) in [12]. The MIC was 2 µg/mL (≈ 3.73 µM) in test [13] and 16 µg/mL (≈ 29.9 µM) in test [14].
